According to ChEMBL document CHEMBL1121883, “1-(Naphthylalkyl)-1H-imidazole derivatives, a new class of anticonvulsant agents” (J Med Chem, 1981):
Values joined by “and” are separate entries in the source; they are usually repeats but may differ in a detail not shown here. Identical values can stand only once.

Assays:
Mus musculus [1] = assay: Compound was evaluated for anticonvulsant activity by maximal electroshock assay(MES) in mice after ip administration; 9-26; assay type: functional
Procedure, shortened: (§1)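 Male Hilltop ICR-derived mice (19-30 g), groups of 8-10, dosed ip with compound or aqueous vehicle. After 15 min pretreatment, a transcorneal 60-Hz, 50 mA shock was given for 0.2 s. Just before the shock, each mouse was tested on a horizontal wire (10 s). Quantal data were analysed by Litchfield-Wilcoxon to give ED50 with 95% confidence limits.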

Mus musculus [2] = assay: Dose of compound causing a neurological deficit in 50% of mice after ip administration; 17-61; assay type: functional
Procedure, shortened: (§2)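 Traction test in male Hilltop ICR-derived mice (19-30 g, groups of 8-10) just before electroshock, 15 min after ip or 30 min after oral dosing. Mice placed on a 16-gauge, 65-cm copper wire 40 cm above the table; deficit scored as failure to stay on for 10 s. ND50 with 95% limits by Litchfield-Wilcoxon.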

Mus musculus [3] = assay: Protective index is defined as ND50 (i.p.) divided by MES ED50(i.p.); assay type: functional
Procedure, shortened: (§3)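 Ratio of ND50 from the wire traction test to MES ED50, both measured by the same route (ip or oral) in the same animals. Quantal dose-response data for each were evaluated by Litchfield-Wilcoxon.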

Mus musculus [4] = assay: Dose causing a neurological deficit in 50% of mice following p.o. administration.; assay type: functional; procedure, shortened: as §2
Mus musculus [5] = assay: Compound was evaluated for anticonvulsant activity by maximal electroshock assay(MES) in mice after po administration; 33-62; assay type: functional
Procedure, shortened: (§4)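 Male Hilltop ICR-derived mice (19-30 g), groups of 8-10, given compound or aqueous vehicle orally. The transcorneal 60-Hz shock (50 mA, 0.2 s) followed a 30 min pretreatment and a wire-hang neurological check (10 s). ED50 and 95% confidence limits were obtained from quantal data by the Litchfield-Wilcoxon method.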

Mus musculus [6] = assay: Dose of compound causing a neurological deficit in 50% of mice after ip administration; 32-89; assay type: functional; procedure, shortened: as §2
Mus musculus [7] = assay: Protective index defined as ND50 (p.o.) divided by MES ED50(op); assay type: functional; procedure, shortened: as §3
[8] = Lethal dose was measured in mice after ip administration.; assay type: toxicity, organism-based; settings: mouse, in vivo
Procedure, shortened: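 Male Simonsen ICR-derived mice (16-24 g), groups of three, given compound ip in increasing doses within a behavioral screen. Deaths counted on day 5, and LD50 estimated from 5-day survival. Quantal data analysed by the Litchfield-Wilcoxon method.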

Rattus norvegicus [9] = assay: Compound was evaluated for anticonvulsant activity by maximal electroshock assay(MES) in rat after po administration; 11-42; assay type: functional
Procedure, shortened: (§5)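 Male Simonsen Sprague-Dawley-derived rats, 80-110 g, groups of 8-10, dosed with compound or aqueous vehicle; pretreatment 15 min after ip or 30 min after oral dosing. Transcorneal electroshock, 150 mA, 60 Hz, 0.2 s, given after the wire test. ED50 with 95% confidence limits from quantal data by Litchfield-Wilcoxon.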

Mus musculus [10] = assay: Dose of compound causing a neurological deficit in 50% of mice after ip administration; 13-115; assay type: functional; procedure, shortened: as §2
Rattus norvegicus [11] = assay: Dose of compound causing a neurological deficit in 50% of rat after ip administration; 26-92; assay type: functional
Procedure, shortened: (§6)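 Rats (Simonsen Sprague-Dawley-derived, 80-110 g, groups of 8-10) placed on a suspended 16-gauge, 65-cm copper wire just before electroshock. Deficit scored as inability to remain for 8 s. Pretreatment was 15 min ip or 30 min oral. Quantal data analysed by Litchfield-Wilcoxon to give ND50 with 95% limits.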

Rattus norvegicus [12] = assay: Dose of compound causing a neurological deficit in 50% of rat after po administration.; assay type: functional; procedure, shortened: as §6
Mus musculus [13] = assay: Compound was evaluated for anticonvulsant activity by maximal electroshock assay(MES) in mice after po administration; 16-32; assay type: functional; procedure, shortened: as §4
Rattus norvegicus [14] = assay: Compound was evaluated for anticonvulsant activity by maximal electroshock assay(MES) in rat after ip administration; 5.3-12; assay type: functional; procedure, shortened: as §5
Mus musculus [15] = assay: Compound was evaluated for anticonvulsant activity by maximal electroshock assay(MES) in mice after ip administration; 8-13; assay type: functional; procedure, shortened: as §1
Mus musculus [16] = assay: Dose of compound causing a neurological deficit in 50% of mice after ip administration; 16 to > 100; assay type: functional; procedure, shortened: as §2
Mus musculus [17] = assay: Dose of compound causing a neurological deficit in 50% of mice after ip administration; 70-93; assay type: functional; procedure, shortened: as §2
Mus musculus [18] = assay: Compound was evaluated for anticonvulsant activity by maximal electroshock assay(MES) in mice after ip administration; 23-38; assay type: functional; procedure, shortened: as §1
Mus musculus [19] = assay: Compound was evaluated for anticonvulsant activity by maximal electroshock assay(MES) in mice after ip administration; 18-28; assay type: functional; procedure, shortened: as §1
Mus musculus [20] = assay: Dose of compound causing a neurological deficit in 50% of mice after ip administration; 71-111; assay type: functional; procedure, shortened: as §2
Mus musculus [21] = assay: Compound was evaluated for anticonvulsant activity by maximal electroshock assay(MES) in mice after ip administration; 37-68; assay type: functional; procedure, shortened: as §1
Mus musculus [22] = assay: Dose causing a neurological deficit in 50% of mice after ip administration.; assay type: functional; procedure, shortened: as §2
Mus musculus [23] = assay: Compound was evaluated for anticonvulsant activity by maximal electroshock assay(MES) in mice after ip administration; 27-41; assay type: functional; procedure, shortened: as §1
Mus musculus [24] = assay: Compound was evaluated for anticonvulsant activity by maximal electroshock assay(MES) in mice after ip administration; 20-42; assay type: functional; procedure, shortened: as §1
Mus musculus [25] = assay: Compound was evaluated for anticonvulsant activity by maximal electroshock assay(MES) in mice after po administration.; assay type: functional; procedure, shortened: as §4
Mus musculus [26] = assay: Compound was evaluated for anticonvulsant activity by maximal electroshock assay(MES) in mice after ip administration; 13-19; assay type: functional; procedure, shortened: as §1
Mus musculus [27] = assay: Dose of compound causing a neurological deficit in 50% of mice after ip administration; 25-30; assay type: functional; procedure, shortened: as §2
Mus musculus [28] = assay: Dose of compound causing a neurological deficit in 50% of mice after ip administration; 16-49; assay type: functional; procedure, shortened: as §2
Mus musculus [29] = assay: Compound was evaluated for anticonvulsant activity by maximal electroshock assay(MES) in mice after po administration; 41-77; assay type: functional; procedure, shortened: as §4

Structure (SMILES): O=S(=O)(O)O.c1ccc(OC(Cn2ccnc2)c2ccc3ccccc3c2)cc1 (stereo unspecified)
- ED50 (Mus musculus [1]): 15 mg/kg
- ND50 (Mus musculus [2]): 32 mg/kg
- PI (Mus musculus [3]): 2.1

Structure (SMILES): CC1(C)COC(Cn2ccnc2)(c2ccc3ccccc3c2)OC1.Cl
- ND50 (Mus musculus [4]): >100 mg/kg
- ED50 (Mus musculus [5]): 47 mg/kg
- ND50 (Mus musculus [6]): 52 mg/kg
- PI (Mus musculus [7]): >2.1
- PI (Mus musculus [3]): 2
- LD50 [8]: > 100 mg/kg

Structure (SMILES): Cl.c1ccc2c(C3(Cn4ccnc4)OCCO3)cccc2c1
- ED50 (Rattus norvegicus [9]): 22 mg/kg
- ND50 (Mus musculus [4]): >100 mg/kg
- ND50 (Mus musculus [10]): 28 mg/kg
- ND50 (Rattus norvegicus [11]): 44 mg/kg
- ND50 (Rattus norvegicus [12]): ~200 mg/kg
- PI (Mus musculus [7]): >4.3 and ~9
- ED50 (Mus musculus [13]): 23 mg/kg
- ED50 (Rattus norvegicus [14]): 7.8 mg/kg

Structure (SMILES): COC(CCn1ccnc1)c1ccc2ccccc2c1.O=S(=O)(O)O (stereo unspecified)
- ED50 (Mus musculus [15]): 11 mg/kg
- PI (Mus musculus [3]): 3.5
- ND50 (Mus musculus [16]): >39 mg/kg

Structure (SMILES): CC(C)c1ccc(C(=O)Cn2ccnc2)c2ccccc12.Cl
- ND50 (Mus musculus [17]): 81 mg/kg
- PI (Mus musculus [3]): 2.9
- ED50 (Mus musculus [18]): 28 mg/kg

Structure (SMILES): CCC(=O)OC(Cn1ccnc1)c1ccc2ccccc2c1.Cl (stereo unspecified)
- ED50 (Mus musculus [19]): 23 mg/kg
- PI (Mus musculus [3]): 3.6
- ND50 (Mus musculus [20]): 83 mg/kg

Structure (SMILES): Cl.O=C(Cn1ccnc1)c1ccc2cc(Cl)ccc2c1
- ED50 (Mus musculus [21]): 51 mg/kg
- PI (Mus musculus [3]): >2
- ND50 (Mus musculus [22]): >100 mg/kg

Structure (SMILES): c1ccc2cc(C3(CCn4ccnc4)OCCO3)ccc2c1
- ED50 (Mus musculus [23]): 35 mg/kg
- PI (Mus musculus [3]): >2.9
- ND50 (Mus musculus [22]): >100 mg/kg

Structure (SMILES): COc1ccc2cc(C(=O)Cn3ccnc3)ccc2c1.Cl
- ED50 (Mus musculus [24]): 31 mg/kg
- ND50 (Mus musculus [4]): >100 mg/kg
- ED50 (Mus musculus [25]): > 100 mg/kg
- PI (Mus musculus [3]): >3.3
- LD50 [8]: > 100 mg/kg
- ND50 (Mus musculus [22]): >100 mg/kg

Structure (SMILES): CCCCOC(Cn1ccnc1)c1cccc2ccccc12 (stereo unspecified)
- ED50 (Mus musculus [26]): 16 mg/kg
- ND50 (Mus musculus [27]): 27 mg/kg
- PI (Mus musculus [3]): 1.7

Structure (SMILES): Cl.c1ccc2cc(C3(Cn4ccnc4)OCCCO3)ccc2c1
- ND50 (Mus musculus [4]): >100 mg/kg
- ND50 (Mus musculus [28]): 30 mg/kg
- PI (Mus musculus [7]): >1.7
- PI (Mus musculus [3]): 1.8
- ED50 (Mus musculus [29]): 57 mg/kg
